22 molecules from ChEMBL document CHEMBL3763060, “Synthesis and evaluation of analogs of the phenylpyridazinone NPD-001 as potent trypanosomal TbrPDEB1 phosphodiesterase inhibitors and in vitro trypanocidals” (Bioorg Med Chem, 2016) can be followed below.

In data set [1] the target is T1, Class 1 phosphodiesterase PDEB1 (Trypanosoma brucei, UniProt Q8WQX9).
T1 sequence (Q8WQX9 whole entry): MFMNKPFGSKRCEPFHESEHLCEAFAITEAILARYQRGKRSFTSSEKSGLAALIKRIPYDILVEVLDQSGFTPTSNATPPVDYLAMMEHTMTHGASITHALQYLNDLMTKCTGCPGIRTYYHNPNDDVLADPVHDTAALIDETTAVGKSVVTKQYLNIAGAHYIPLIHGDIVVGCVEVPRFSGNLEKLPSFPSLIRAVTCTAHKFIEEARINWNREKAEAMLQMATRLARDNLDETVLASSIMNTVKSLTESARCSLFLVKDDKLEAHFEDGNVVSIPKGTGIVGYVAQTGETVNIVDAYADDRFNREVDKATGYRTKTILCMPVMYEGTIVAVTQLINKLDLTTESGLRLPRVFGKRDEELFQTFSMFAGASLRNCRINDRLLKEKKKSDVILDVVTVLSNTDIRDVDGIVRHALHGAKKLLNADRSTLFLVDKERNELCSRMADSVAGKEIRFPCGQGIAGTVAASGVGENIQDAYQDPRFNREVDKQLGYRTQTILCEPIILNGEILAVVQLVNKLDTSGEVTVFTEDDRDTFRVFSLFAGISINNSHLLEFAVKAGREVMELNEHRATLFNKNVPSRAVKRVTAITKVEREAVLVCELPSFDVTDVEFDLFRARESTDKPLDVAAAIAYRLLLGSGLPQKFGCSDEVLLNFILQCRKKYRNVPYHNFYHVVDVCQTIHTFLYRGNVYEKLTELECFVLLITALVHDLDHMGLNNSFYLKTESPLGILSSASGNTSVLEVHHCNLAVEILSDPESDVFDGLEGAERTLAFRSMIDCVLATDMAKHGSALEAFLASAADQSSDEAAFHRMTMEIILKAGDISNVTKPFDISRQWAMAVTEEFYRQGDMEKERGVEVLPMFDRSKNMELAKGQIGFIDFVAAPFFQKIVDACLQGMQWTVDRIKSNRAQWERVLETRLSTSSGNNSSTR
The data set is described as follows: Inhibition of recombinant Trypanosoma brucei PDEB1 using [3H]-cAMP as substrate after 15 mins by scintillation proximity assay. In short, it runs like this:
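Inhibition of TbrPDEB1-mediated [³H]-cAMP hydrolysis was read by scintillation proximity assay. Each analog was run in at least two independent experiments.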
For orientation: Scintillation proximity formats need no separation of bound from free tracer.

Data set [2] is described as follows: Selectivity ratio of IC50 for Trypanosoma brucei recombinant PDEB1 to IC50 for full length human recombinant PDE4B1.
The target of data set [3] is 3',5'-cyclic-AMP phosphodiesterase 4B (Homo sapiens, UniProt Q07343). The data set is described as follows: Inhibition of full length human recombinant PDE4B1 using [3H]-cAMP as substrate by scintillation proximity assay.
Data set [4] deals with Trypanosoma brucei brucei. The data set is described as follows: Antitrypanosomal activity against suramin-sensitive Trypanosoma brucei brucei Squib427 assessed as inhibition of parasite growth. It is filed as functional, organism-based. The gist of the method:
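Bloodstream-form trypomastigotes of Squib-427 were grown at 37 °C and 5% CO₂ in Hirumi-9 medium with 10% FCS. Compounds came from 20 mM DMSO stocks, pre-diluted 2- or 4-fold serially in DMSO, then diluted in demineralized water; final DMSO was <1%. Results were reported as −logEC₅₀ with n = 2.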

Data set [5] in a line: Selectivity index, ratio of CC50 for human MRC5 cells to EC50 for suramin-sensitive Trypanosoma brucei brucei Squib427. The format is toxicity, cell-based. As to conditions: read-out: Ratio CC50/EC50. The gist of the method: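 The index was calculated as CC₅₀ in MRC-5 fibroblasts divided by EC₅₀ against T. b. brucei. Both came from parallel assays in Hirumi-9 medium with 10% FCS at 37 °C and 5% CO₂, each n = 2.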

Data set [6] is described as follows: Cytotoxicity against human MRC5 cells assessed as growth inhibition. It is filed as cell-based. The gist of the method: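 MRC-5 fibroblasts were grown at 37 °C and 5% CO₂ in Hirumi-9 medium with 10% FCS. Compounds came from 20 mM DMSO stocks, serially pre-diluted 2- or 4-fold in DMSO, then in demineralized water; final DMSO was <1%. Results were reported as −logCC₅₀ with n = 2.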

Data set [7] in a line: Solubility of compound in 0.05 M phosphate buffer at pH 7.4. The format is physicochemical.

Bounds are passed on as bounds.

Sequence of 3',5'-cyclic-AMP phosphodiesterase 4B (Q07343 whole entry): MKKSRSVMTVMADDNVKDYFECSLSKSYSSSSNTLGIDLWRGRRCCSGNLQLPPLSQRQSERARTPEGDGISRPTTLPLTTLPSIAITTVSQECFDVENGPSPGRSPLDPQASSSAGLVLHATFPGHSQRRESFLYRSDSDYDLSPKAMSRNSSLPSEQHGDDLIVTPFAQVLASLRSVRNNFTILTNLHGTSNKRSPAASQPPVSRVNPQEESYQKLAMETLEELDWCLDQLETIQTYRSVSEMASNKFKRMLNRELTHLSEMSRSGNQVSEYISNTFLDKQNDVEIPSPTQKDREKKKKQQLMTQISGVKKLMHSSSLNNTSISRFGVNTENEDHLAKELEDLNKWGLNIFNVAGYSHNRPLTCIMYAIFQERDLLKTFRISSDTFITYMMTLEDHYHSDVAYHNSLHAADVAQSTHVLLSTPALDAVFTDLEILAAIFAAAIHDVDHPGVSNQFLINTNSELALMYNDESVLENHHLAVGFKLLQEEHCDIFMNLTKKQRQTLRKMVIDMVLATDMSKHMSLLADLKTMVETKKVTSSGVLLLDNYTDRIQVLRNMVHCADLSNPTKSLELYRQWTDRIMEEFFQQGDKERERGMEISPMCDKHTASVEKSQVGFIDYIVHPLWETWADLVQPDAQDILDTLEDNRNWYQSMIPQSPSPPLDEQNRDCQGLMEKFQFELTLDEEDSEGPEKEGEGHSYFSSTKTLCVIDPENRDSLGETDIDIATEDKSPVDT

As for `COc1cccc(C2=NN(C3CCCCCC3)C(=O)[C@@H]3CC=CC[C@H]23)c1` (racemic), the 50% inhibitory concentration (IC50) (usually the concentration at which inhibition is half-maximal) in data set [1] is 100000 nM.
The same measure, in the same setting: with `COc1ccc(-c2nn(C3CCCCCC3)c(=O)c3ccccc23)cc1OC` the figure was greater than 10000 nM.
With `COc1ccc(C2=NN(C3CCCCCC3)C(=O)[C@@H]3CC=CC[C@H]23)cc1OC` (racemic), the Ratio IC50 in data set [2] came to 501. Further, the half-maximal inhibitory concentration (IC50) in data set [1] was 316 nM; in data set [3] it was 0.631 nM.
Regarding `COc1ccc(C2=NN(C3CCCCCC3)C(=O)[C@@H]3CC=CC[C@H]23)cc1OCCCCn1cnc2ncncc21` (racemic), in data set [4], the EC50 – broadly, the concentration giving half of the maximal effect – is 200 nM. Moreover, the Ratio IC50 in data set [2] amounted to 10. Besides, the IC50 in data set [1] is 15.8 nM; in data set [3], 1.58 nM. For the same molecule, the selectivity ratio in data set [5] worked out at 200. Also, in data set [6], the cytotoxic concentration (CC50) (as a rule, the concentration that lowers cell viability or growth by half) was 39800 nM.
As for `COc1ccc(C2=NN(C3CCCCCC3)C(=O)[C@@H]3CC=CC[C@H]23)cc1OCCc1ccc(N(C)C)cc1` (racemic), in data set [4], the EC50 was 1000 nM. The IC50 in data set [1] is 63.1 nM. Moreover, the selectivity ratio in data set [5] is greater than 63. In data set [6], the 50% cytotoxic concentration (CC50) was greater than 63100 nM.
For the molecule `COc1ccc(C2=NN(C3CCCCCC3)C(=O)[C@@H]3CC=CC[C@H]23)cc1OCCCCOc1ccc(-c2nnnn2C)cc1` (racemic), in data set [4], the half-maximal effective concentration (EC50) is 501 nM. Further, the Ratio IC50 in data set [2] came out at 16. Moreover, the figures for the IC50 in data set [1] and in data set [3] were 10 nM and 0.631 nM, respectively. For the same molecule, the solubility (usually the concentration that dissolves in the medium under given conditions) in data set [7] is less than 2 µM. Also, in data set [5], the selectivity ratio was greater than 125. Besides, the half-maximal cytotoxic concentration (CC50) in data set [6] is greater than 63100 nM.
As to `COc1ccc(C2=NN(C3CCCCCC3)C(=O)[C@@H]3CC=CC[C@H]23)cc1OCCO` (racemic), the EC50 in data set [4] is 2000 nM. Besides, the half-inhibitory concentration (IC50) in data set [1] is 100 nM. The selectivity ratio in data set [5] is 16. The cytotoxic concentration (CC50) in data set [6] is 31600 nM.
Consider `COc1ccc(C2=NN(C3CCCCCC3)C(=O)[C@@H]3CC=CC[C@H]23)cc1OCCCCOc1ccc(C(=O)O)cc1` (racemic), for which the Ratio IC50 in data set [2] amounted to 1000. The IC50 in data set [1] was 316 nM; in data set [3], 0.316 nM.
Regarding `COc1ccc(C2=NN(C3CCCCCC3)C(=O)[C@@H]3CC=CC[C@H]23)cc1OCc1ccccn1` (racemic), the IC50 in data set [1] was 100 nM.
Regarding `COc1ccc(C2=NN(C3CCCCCC3)C(=O)[C@@H]3CC=CC[C@H]23)cc1OCc1cccc(OC)c1OC` (racemic), the EC50 in data set [4] is 1580 nM. The IC50 in data set [1] is 79.4 nM. For the same molecule, the selectivity ratio in data set [5] is 2.5. In data set [6], the CC50 is 3980 nM.
Regarding `COc1ccc(C2=NN(C3CCCCCC3)C(=O)[C@@H]3CC=CC[C@H]23)cc1OCc1ccncc1` (racemic), in data set [4], the EC50 is 1260 nM. Further, the concentration for half-maximal inhibition (IC50) in data set [1] is 158 nM. In addition, the selectivity ratio in data set [5] is 12.6. In addition, the half-maximal cytotoxic concentration (CC50) in data set [6] was 15800 nM.
In the case of `COc1ccc(C2=NNC(=O)[C@@H]3CC=CC[C@H]23)cc1OC` (racemic), the IC50 in data set [1] was 12600 nM.
As to `COc1cc(COc2cc(C3=NN(C4CCCCCC4)C(=O)[C@@H]4CC=CC[C@H]34)ccc2OC)cc(OC)c1` (racemic), the EC50 in data set [4] was 1000 nM. For the same molecule, the IC50 in data set [1] was 126 nM. The selectivity ratio in data set [5] was determined as 12.6. Also, the CC50 in data set [6] is 12600 nM.
Turning to `COc1ccc(C2=NN(C3CCCCCC3)C(=O)[C@@H]3CC=CC[C@H]23)cc1` (racemic), the half-inhibitory concentration (IC50) in data set [1] is 3980 nM.
On to `COCCOc1cc(C2=NN(C3CCCCCC3)C(=O)[C@@H]3CC=CC[C@H]23)ccc1OC` (racemic), for which the EC50 in data set [4] is 794 nM. The IC50 in data set [1] was 79.4 nM. Further, in data set [5], the selectivity ratio was found to be 32. Moreover, the half-maximal cytotoxic concentration (CC50) in data set [6] is 25100 nM.
Taken in the same sequence, the figures for `COc1ccc(CCOc2cc(C3=NN(C4CCCCCC4)C(=O)[C@@H]4CC=CC[C@H]34)ccc2OC)cc1` (racemic) were 1260 nM, 63.1 nM, greater than 50 and greater than 63100 nM.
In the same order, the values of `COc1ccc(C2=NN(C3CCCCCC3)C(=O)[C@@H]3CC=CC[C@H]23)cc1OCCCCCc1ccccc1` (racemic) are 5010 nM, 63.1 nM, greater than 13 and greater than 63100 nM.
Regarding `COc1ccc(C2=NN(C3CCCCCC3)C(=O)[C@@H]3CC=CC[C@H]23)cc1OCCCCOc1ccc(-n2ccnc2)cc1` (racemic), the EC50 in data set [4] is 1000 nM. For the same molecule, the Ratio IC50 in data set [2] is 63. Besides, the IC50 was 12.6 nM in data set [1] and 0.2 nM in data set [3]. For the same molecule, the selectivity ratio in data set [5] stood at 40. The CC50 in data set [6] was 39800 nM.
For `COc1ccc(C2=NN(C3CCCCCC3)C(=O)[C@@H]3CCCC[C@H]23)cc1OC` (racemic), in data set [1], the IC50 was 1580 nM.
The same measure, in the same setting: with `COc1ccc(C2=NN(C3CCCCCC3)C(=O)CC2)cc1OC` the figure was 10000 nM.
Still for that read-out and setting: with `COc1ccc(C2=NN(C(C)C)C(=O)[C@@H]3CCCC[C@H]23)cc1OC` (racemic) the figure was 2000 nM.
Take `COc1ccc(C2=NN(C3CCCCCC3)C(=O)[C@@H]3CC=CC[C@H]23)cc1OCCCCOc1ccc(-c2nnn(C)n2)cc1` (racemic): the EC50 in data set [4] was 251 nM. Moreover, in data set [2], the Ratio IC50 worked out at 6. In addition, the 50% inhibitory concentration (IC50) is 3.16 nM in data set [1] and 0.501 nM in data set [3]. The same molecule gave a solubility in data set [7] of less than 2 µM. The selectivity ratio in data set [5] was greater than 251. For the same molecule, the 50% cytotoxic concentration (CC50) in data set [6] was greater than 63100 nM.
